Reference: ChEMBL document CHEMBL1143502, “Fluorescent metal ion indicators based on benzoannelated crown systems: a green fluorescent indicator for intracellular sodium ions” (Bioorg Med Chem Lett, 2005)

Assays:
Format in all cases: functional
[1] = The in vitro binding constant in presence of K+ was reported
Outline: (§1)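 Fluorescence titration in pH 7.0 buffer series (50 mM MOPS, pH set with tetramethylammonium hydroxide) containing 0–1000 mM of the monovalent cation (Li+, Na+, K+ or Rb+) at 20 °C. Kd (mM) was taken from the intensity change with cation concentration, alongside the response S = I[bound]/I[free].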

[2] = The in vitro binding constant in presence of Rb+ was reported; outline: as §1
[3] = The in vitro binding constant in presence of Li+ was reported; outline: as §1

| SMILES | Kd [1] | Kd [2] | Kd [3] |
| --- | --- | --- | --- |
| COC(=O)CN1CCOCCOCCOCCOc2cc(C3=C4C(C)=CC(C)=[N+]4[B-](F)(F)n4c(C)cc(C)c43)ccc21 | 170 mM |  |  |
| COC(=O)CN1CCOCCOCCOc2cc(-c3c4cc(F)c(=O)cc-4oc4cc(O)c(F)cc34)ccc21 | 978 mM | 376 mM | 438 mM |
| COC(=O)CN1CCOCCOCCOCCOc2cc(NC(=O)c3ccc(-c4c5cc(F)c(=O)cc-5oc5cc(O)c(F)cc45)c(C(=O)O)c3)ccc21 | 144 mM | 157 mM | 65 mM |
| COC(=O)CN1CCOCCOCCOCCOc2cc(-c3c4ccc(=[N+](C)C)cc-4oc4cc(N(C)C)ccc34)ccc21 | 254 mM |  |  |

Continued, values first:

| Kd [1] | Kd [2] | Kd [3] | SMILES |
| --- | --- | --- | --- |
| 291 mM | 319 mM | 142 mM | COC(=O)CN1CCOCCOCCOCCOc2cc(-c3c4cc(F)c(=O)cc-4oc4cc(O)c(F)cc34)ccc21 |
| 269 mM |  |  | COCCN1CCOCCOCCOCCOc2cc(-c3c4cc(F)c(=O)cc-4oc4cc(O)c(F)cc34)ccc21 |
| 11 mM | 25 mM |  | COC(=O)CN1CCOCCOCCOCCOCCOc2cc(-c3c4cc(F)c(=O)cc-4oc4cc(O)c(F)cc34)ccc21 |
